Experimental data from ChEMBL document CHEMBL4004879, “Synthesis of extended conjugated indolyl chalcones as potent anti-breast cancer, anti-inflammatory and antioxidant agents” (Bioorg Med Chem Lett, 2017).
Where a name gives a salt, the structure may show the parent alone.

Key:
[1] = test system: MCF7; assay: Cytotoxicity against human MCF7 cells after 48 hrs by SRB assay; assay type: functional; details: MCF7, 48 h; for CC50: read-out: LC50 (the source's name)
Method in brief: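 MCF-7 cells grown in RPMI-1640 with 10% FCS at 37 °C, 5% CO2. Cells with >97% viability (trypan blue) seeded and grown one day, then exposed to several concentrations for 48 h, in triplicate. Fixed with TCA at 4 °C for 1 h, stained with 0.4% SRB, bound dye dissolved in 0.01 M Tris pH 10.4, OD read at 540 nm. GI50 obtained by regression; TGI and LC50 from Ti/Tz.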

[2] = Antiinflammatory activity assessed as inhibition of heat-induced egg albumin denaturation at 1 mM after 15 mins relative to control; assay type: functional
Method in brief: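 Egg albumin from fresh hen's egg (0.4 ml) in PBS pH 6.4 with test solution (1 mM), 10 ml total; water as control. Incubated 37±2 °C for 15 min, then heated 70 °C for 5 min. After cooling, absorbance read at 660 nm against vehicle blank. Diclofenac sodium 1 mM as reference. % inhibition of denaturation calculated from test and control absorbances.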

[3] = Antioxidant activity assessed as inhibition of DPPH radical generation at 1 mM after 30 mins relative to control; assay type: functional
Method in brief: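 1 ml of compound (1 mM) mixed with 3.0 ml DPPH (0.5 mmol/L in methanol). Absorbance at 517 nm after 30 min at 37 °C. % scavenging = (A control − A sample)/A control × 100, with control being DPPH alone. Ascorbic acid as standard; mean of two replicates.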

[4] = Antioxidant activity assessed as inhibition of nitric oxide radical generation at 1 mM using sodium nitroprusside after 150 mins by Griess assay relative to control; assay type: functional
Method in brief: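 NO generated from 1 ml 10 mM sodium nitroprusside mixed with 1 ml of 1 mM compound in phosphate buffer (0.2 M, pH 7.4). Incubated 25 °C for 150 min, then mixed with 1.0 ml Griess reagent (1% sulphanilamide, 0.1% naphthylethylenediamine dichloride, 2% phosphoric acid). Absorbance read at 546 nm; % inhibition from control and sample absorbances. Ascorbic acid standard; mean of two replicates.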

[5] = Antioxidant activity assessed as inhibition of superoxide radical generation at 1 mM after 5 mins by NBT reduction assay relative to control; assay type: functional
Method in brief: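 1 ml NBT solution ([…]), 1 ml NADH ([…]) and 1 ml compound (1 mM) mixed, all in phosphate buffer pH 7.4. Reaction started with 1 ml PMS ([…]), then incubated 25 °C for 5 min. Absorbance at 560 nm against blank; % inhibition from control and sample absorbances. Ascorbic acid standard; mean of two replicates.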

[6] = (§1) Cytotoxicity against African green monkey Vero cells after 48 hrs by SRB assay; assay type: cell-based; details: chlorocebus sabaeus, Vero cells
[7] = test system: Vero; assay: as §1; assay type: cell-based; details: chlorocebus sabaeus, vero, 48 h

| SMILES | GI50 [1] | TGI [1] | CC50 [1] | inhibition [2] | inhibition [3] | inhibition [4] | inhibition [5] | GI50 at 48 h [6] | LC50 [7] | TGI [7] |
| --- | --- | --- | --- | --- | --- | --- | --- | --- | --- | --- |
| Cc1[nH]c2ccccc2c1C(=O)/C(C#N)=C/C=C(\Cl)c1ccc(Br)cc1 | 73.9 µM | 73.8 µM | > 100 µM | 85.3% | 15.8% | 78.3% | 69.1% |  |  |  |
| O=C(O)Cc1ccccc1Nc1c(Cl)cccc1Cl |  |  |  | 90.2% |  |  |  |  |  |  |
| COc1ccc2[nH]cc(C(=O)/C(C#N)=C/C=C(\Cl)c3ccc(OC)c(OC)c3)c2c1 | 44.9 µM | > 100 µM | > 100 µM | 87.2% | 34.2% | 74.2% | 58.2% |  |  |  |
| COc1ccc(/C(Cl)=C/C=C(\C#N)C(=O)c2c[nH]c3ccccc23)cc1 | 47.3 µM | > 100 µM | > 100 µM | 80.2% | 23.4% | 76.9% | 61.3% |  |  |  |
| COc1ccc(/C(Cl)=C/C=C(\C#N)C(=O)c2c[nH]c3ccc(Br)cc23)cc1 | 80.3 µM | > 100 µM | > 100 µM | 78.2% | 15.6% | 56.2% | 62.2% |  |  |  |
| COc1ccc(/C(Cl)=C/C=C(\C#N)C(=O)c2c(C)[nH]c3ccccc23)cc1 | 56.7 µM | > 100 µM | > 100 µM | 83.1% | 34.2% | 74% | 63.1% |  |  |  |
| N#C/C(=C\C=C(/Cl)c1ccc(Br)cc1)C(=O)c1c[nH]c2ccccc12 | 72.5 µM | 81.5 µM | > 100 µM | 38.5% | 18.4% | 76.7% | 65.5% |  |  |  |
| COc1ccc(/C(Cl)=C/C=C(\C#N)C(=O)c2c[nH]c3ccccc23)cc1OC | 44.2 µM | > 100 µM | > 100 µM | 85.3% | 15.8% | 75% | 63.6% |  |  |  |
| COc1ccc2[nH]cc(C(=O)/C(C#N)=C/C=C(\Cl)c3cc(OC)c(OC)c(OC)c3)c2c1 | 39.2 µM | > 100 µM | > 100 µM | 84.4% | 46% | 68.3% | 50% | 9.5 µM | 45.2 µM | 12.1 µM |
| COc1ccc2[nH]cc(C(=O)/C(C#N)=C/C=C(\Cl)c3ccc(Br)cc3)c2c1 | 79.9 µM | > 100 µM | > 100 µM | 88.1% | 40.8% | 76.7% | 54.5% |  |  |  |
| COc1cc(/C(Cl)=C/C=C(\C#N)C(=O)c2c(C)[nH]c3ccccc23)cc(OC)c1OC | < 0.1 µM | 83.7 µM | > 100 µM | 80.7% | 14.5% | 74.2% | 58.2% | 12.4 µM | 68.3 µM | 42.6 µM |
| COc1cc(/C(Cl)=C/C=C(\C#N)C(=O)c2c[nH]c3ccc(Br)cc23)cc(OC)c1OC | 30.8 µM | 96.5 µM | > 100 µM | 90.8% | 26.3% | 36.7% | 50% | 7.6 µM | 41.5 µM | 22.1 µM |
| COc1ccc(/C(Cl)=C/C=C(\C#N)C(=O)c2c(C)[nH]c3ccccc23)cc1OC | 29.6 µM | 93 µM | > 100 µM | 79.8% | 22.4% | 75.8% | 66.4% | 11.8 µM | 65.9 µM | 41.1 µM |
| COc1ccc(/C(Cl)=C/C=C(\C#N)C(=O)c2c[nH]c3ccc(Br)cc23)cc1OC | 31.9 µM | > 100 µM | > 100 µM | 21.1% | 11.8% | 57.5% | 80.9% | 8.2 µM | 51.8 µM | 38.4 µM |
| O=C1O[C@H]([C@@H](O)CO)C(O)=C1O |  |  |  |  | 44.2% | 42.6% | 74.1% |  |  |  |
| COc1ccc(/C(Cl)=C/C=C(\C#N)C(=O)c2c[nH]c3ccc(OC)cc23)cc1 | 87.1 µM | > 100 µM | > 100 µM | 79.5% | 16.7% | 41.6% | 60.7% |  |  |  |
| COc1cccc2c1C(=O)c1c(O)c3c(c(O)c1C2=O)C[C@@](O)(C(=O)CO)C[C@@H]3O[C@H]1C[C@H](N)[C@H](O)[C@H](C)O1 [DOXORUBICIN HYDROCHLORIDE] | < 0.1 µM | 11 µM | 97.1 µM |  |  |  |  | 19 µM | 52.6 µM | > 10 µM |
| N#C/C(=C\C=C(/Cl)c1ccc(Br)cc1)C(=O)c1c[nH]c2ccc(Br)cc12 | > 100 µM | > 100 µM | > 100 µM | 90.8% | 15.8% | 67.5% | 83.6% |  |  |  |
| COc1cc(/C(Cl)=C/C=C(\C#N)C(=O)c2c[nH]c3ccccc23)cc(OC)c1OC | 4 µM | 94.3 µM | > 100 µM | 86.2% | 21.1% | 73.3% | 59.1% | 16.2 µM | 54.2 µM | 35.9 µM |
